The list is not random: actives were taken first. Their share in the collection is about 1.9%.
Autophagy HCS = autophagy modulators in MEF cells, primary screen, imaging, high-content, MEF GFP-LC3. MEF GFP-LC3 puncta imaging; test concentration mostly 10 µM. calls only at 10 µM (by protocol). 190,000 compounds, 0.98% hits;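 active = percentage of spot-positive cells more than 3 SD above its plate mean, without a fluorescence outlier flag or 80% toxicity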
Insulin prom up = insulin promoter activators in MIN6 cells, imaging, high-content screening, mouse beta cells | MIN6 insulin promoter-GFP reporter; hits give high values | AID 1625, 2009 | 190,000 compounds, 0.3% hits | z-score at 5 µM;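 active = z-score above 3 at 5 µM with at least 500 cells counted in the well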
Tb hexokinase = Trypanosoma brucei hexokinase 1 inhibitors, primary screen, biochemical, G6PDH-coupled NADH absorbance, MLSCN library; recombinant TbHK1, G6PDH-coupled NADH A340; inhibition, % at 10 µM; 220,000 compounds, 0.11% hits; AID 1430, 2008;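 active = inhibition of 50% or more in the single-dose primary screen; inactive = inhibition below 50%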
b-catenin transl = modulators of beta-catenin nuclear translocation, primary screen, imaging, HeLa cells, immunofluorescence, high-content; nuclear translocation activity, % at 5 µM; 190,000 compounds, 0.3% hits; AID 1665, 2009;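 active = nuclear translocation activity above 50% at 5 µM, with a well cell count of 50 or more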;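 note: per-cell ratio of nuclear to cytoplasmic median beta-catenin stain intensity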
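Technique: fluorescence imaging of beta-catenin antibody stain plus DAPI / Material: human HeLa cell line / Incubation: compound treatment 24 h, 37°C, 5% CO2 / Read-out basis: % activation of per-cell nuclear versus cytoplasmic median beta-catenin signal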
MT stabilizer = microtubule stabilizers in HeLa cells, primary screen, imaging, high-content imaging; 200,000 compounds, 0.83% hits; HeLa tubulin immunostaining HCS, 24 h; share of cells brighter than vehicle mean+2SD; % tubulin-high responders, % at 10 µM; AID 2205, 2009;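 active = plate Z-score above 3 for both tubulin-high and condensed-nucleus cell shares, with cell loss under 80%, at 10 µM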;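 note: anti alpha tubulin signal scored within the nucleus-defined area of each cell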
Numbers stand for hits.

Screening CN1CCN(S(=O)(=O)c2ccc(Cc3ccc(S(=O)(=O)N4CCN(C)CC4)cc3)cc2)CC1 returned Autophagy HCS active, Insulin prom up inactive, Tb hexokinase inactive, b-catenin transl inactive and MT stabilizer inactive.
`Cc1nc(C)c(Oc2cccc(C(F)(F)F)c2)c(=O)[nH]1` gave Tb hexokinase inactive and b-catenin transl inactive.
O=C(COC(=O)CCc1ccccc1)Nc1cc(S(=O)(=O)N2CCOCC2)ccc1N1CCCC1 was read as Autophagy HCS inactive, Insulin prom up inactive, Tb hexokinase inactive, b-catenin transl inactive and MT stabilizer inactive.
For CCOc1ccc(S(=O)(=O)Nc2cc(OC)ccc2OC)cc1 the results were Autophagy HCS active, Insulin prom up inactive, Tb hexokinase inactive, b-catenin transl 52 and MT stabilizer inactive.
Screening CC(C)c1nc2sc3c(NCc4ccco4)ncnc3c2c2c1COC(C)(C)C2 returned Autophagy HCS inactive, Insulin prom up inactive, Tb hexokinase inactive, b-catenin transl inactive and MT stabilizer inactive.
CC(=O)c1ccc(Nc2cc(C)nc3c(C)cc(C)cc23)cc1 was read as Autophagy HCS active, Tb hexokinase inactive, b-catenin transl 124 and MT stabilizer 20.
For Cc1ccc(S(=O)(=O)N(CC(=O)N=Nc2c(O)[nH]c3ccccc23)c2cccc(C)c2)cc1 the results were Autophagy HCS inactive, Insulin prom up inactive, Tb hexokinase inactive, b-catenin transl 63.6 and MT stabilizer 19.5.
Oc1ccc(-c2csc(-c3c[nH]c4ccccc34)n2)c(O)c1 was read as Autophagy HCS inactive, Insulin prom up inactive, Tb hexokinase inactive and MT stabilizer inactive.
Screening CCc1cc2c(SCC(=O)Nc3cc(C)on3)ncnc2s1 returned Autophagy HCS inactive, Insulin prom up inactive, Tb hexokinase inactive, b-catenin transl inactive and MT stabilizer inactive.
Screening COc1ccc(C(=O)Nc2ccc3[nH]c(-c4cccc(OC)c4)cc(=O)c3c2)cc1 returned Autophagy HCS inactive, Insulin prom up inactive, Tb hexokinase inactive, b-catenin transl 56 and MT stabilizer 32.
Cn1cc(Br)c(C(=O)Nc2ncc(Br)s2)n1 was read as Autophagy HCS active, Insulin prom up inactive, Tb hexokinase inactive, b-catenin transl inactive and MT stabilizer inactive.
`NC(=O)NNc1ncc(C(F)(F)F)cc1Cl` gave Autophagy HCS inactive, Insulin prom up inactive, Tb hexokinase inactive, b-catenin transl inactive and MT stabilizer inactive.
Screening CC(=O)c1sc(NC(=O)c2cc(=O)c3ccccc3o2)nc1C returned Autophagy HCS active, Insulin prom up inactive, Tb hexokinase inactive, b-catenin transl inactive and MT stabilizer inactive.
`CCCCCC(=O)Nc1ccc2oc(-c3cncc(Br)c3)nc2c1` gave Autophagy HCS active, Insulin prom up inactive, Tb hexokinase inactive, b-catenin transl inactive and MT stabilizer inactive.
`Cn1c(C(=O)NC2CC2)cc(=O)n(C)c1=O` gave Autophagy HCS inactive, Insulin prom up inactive, Tb hexokinase inactive, b-catenin transl inactive and MT stabilizer inactive.
For COc1ccc(-n2nnnc2/C=C\Nc2ccc(C)cc2)cc1 the results were Insulin prom up inactive, Tb hexokinase inactive and b-catenin transl inactive.
Cc1cc(C)nc(N2CCN(C(=O)CCC(=O)Nc3nnc(C(C)C)s3)CC2)n1 was read as Insulin prom up inactive, Tb hexokinase inactive and b-catenin transl inactive.
Screening COc1nc(-c2cccs2)cc(-c2ccc(C)cc2)c1C#N returned Autophagy HCS inactive, Insulin prom up inactive, Tb hexokinase inactive, b-catenin transl inactive and MT stabilizer 42.
`O=C1NC(c2ccccc2Cl)Nc2ccccc21` (configuration not stated) gave Autophagy HCS inactive, Insulin prom up inactive, Tb hexokinase inactive, b-catenin transl inactive and MT stabilizer 27.1.
Cc1cccc(C)c1NC(=O)COC(=O)c1c2c(nc3ccccc13)/C(=C\c1ccc3c(c1)OCO3)CCC2 was read as Autophagy HCS active, Insulin prom up inactive, Tb hexokinase inactive and MT stabilizer inactive.
O=[N+]([O-])c1ccc(/C=N/n2c(CO)nc3ccccc32)s1 was read as Autophagy HCS inactive, Insulin prom up inactive, Tb hexokinase inactive, b-catenin transl inactive and MT stabilizer inactive.
For O=C(C(=O)N1CCN(c2cccc(Cl)c2)CC1)c1c[nH]c2ccccc12 the results were Autophagy HCS inactive, Insulin prom up inactive, Tb hexokinase inactive, b-catenin transl inactive and MT stabilizer inactive.
Screening O=C(N/N=C/c1ccc(Cl)cc1Cl)c1n[nH]c2c1CCCC2 returned Autophagy HCS inactive, Insulin prom up inactive, Tb hexokinase inactive, b-catenin transl inactive and MT stabilizer 21.5.
O=C(Nc1ccc2c(c1)OCCO2)c1c(F)cccc1F was read as Autophagy HCS inactive, Insulin prom up inactive, Tb hexokinase inactive and MT stabilizer inactive.
`CS(=O)(=O)N1CCN(c2ccc(NC(=O)c3ccccc3)cc2)CC1` gave Autophagy HCS inactive, Insulin prom up inactive, Tb hexokinase inactive, b-catenin transl inactive and MT stabilizer inactive.
`Cc1cc([N+](=O)[O-])nn1Cc1ccc(C(=O)N/N=C/c2ccc(N(C)C)cc2)cc1` gave Insulin prom up inactive, Tb hexokinase inactive and b-catenin transl inactive.
COC(=O)c1ccc2nc(C)cc(Nc3ccc(N(C)C)cc3)c2c1 was read as Autophagy HCS inactive, Insulin prom up inactive, Tb hexokinase inactive, b-catenin transl inactive and MT stabilizer inactive.
Cn1c(-c2ccc(F)cc2)cnc1NCc1cccc(F)c1 was read as Autophagy HCS inactive, Insulin prom up inactive, Tb hexokinase inactive, b-catenin transl inactive and MT stabilizer 14.5.
COc1ccccc1Oc1ccc(S(=O)(=O)N2CCOCC2)cc1S(=O)(=O)N1CCOCC1 was read as Autophagy HCS inactive, Tb hexokinase inactive, b-catenin transl inactive and MT stabilizer inactive.
Cc1cc(C(=O)Nc2ccc(N3CCOCC3)cc2)c2ccccc2n1 was read as Autophagy HCS inactive, Insulin prom up inactive, Tb hexokinase inactive, b-catenin transl inactive and MT stabilizer inactive.
`COc1ccc2nc(SCC(=O)Nc3ccc4sc(C)nc4c3)c(C#N)cc2c1` gave Autophagy HCS active, Insulin prom up inactive, Tb hexokinase inactive, b-catenin transl inactive and MT stabilizer inactive.
O=C(c1cccc(F)c1)N1CCN(c2cccc(Cl)c2)CC1 was read as Autophagy HCS inactive, Insulin prom up inactive, Tb hexokinase inactive and MT stabilizer 21.5.
For Cc1ccccc1OCC(O)CN1CCN(CCN2C(=O)c3cccc4cccc(c34)C2=O)CC1 (configuration not stated) the results were Autophagy HCS inactive, Insulin prom up inactive, Tb hexokinase inactive, b-catenin transl inactive and MT stabilizer inactive.
`COC1=NS(=O)(=O)c2ccccc21` gave Autophagy HCS inactive, Insulin prom up inactive, Tb hexokinase inactive, b-catenin transl inactive and MT stabilizer inactive.
Screening CCc1cc2c(=O)c(-c3nc4ccccc4[nH]3)coc2c(CN2CCCCC2)c1O returned Insulin prom up inactive, Tb hexokinase inactive and b-catenin transl inactive.

Source: PubChem (several laboratories)
